# Assay outcomes (PubChem BioAssay)
# The list is not random: actives were taken first. Their share in the collection is about 0.74%.
# Tn6 DDE FP: DD(E)-Tn6 binding inhibition, primary FP screen; inhibition, % at 8.3 µM; P02675; Fibrin DD(E) TRITC-Tn6 fluorescence polarization displacement; 0.21% of 370,000 active;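 active = inhibition above a per-campaign cutoff: mean of compounds within control limits plus 3 SD, cut at about 15% in these data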
# Target sequence (P02675 whole entry, looked up): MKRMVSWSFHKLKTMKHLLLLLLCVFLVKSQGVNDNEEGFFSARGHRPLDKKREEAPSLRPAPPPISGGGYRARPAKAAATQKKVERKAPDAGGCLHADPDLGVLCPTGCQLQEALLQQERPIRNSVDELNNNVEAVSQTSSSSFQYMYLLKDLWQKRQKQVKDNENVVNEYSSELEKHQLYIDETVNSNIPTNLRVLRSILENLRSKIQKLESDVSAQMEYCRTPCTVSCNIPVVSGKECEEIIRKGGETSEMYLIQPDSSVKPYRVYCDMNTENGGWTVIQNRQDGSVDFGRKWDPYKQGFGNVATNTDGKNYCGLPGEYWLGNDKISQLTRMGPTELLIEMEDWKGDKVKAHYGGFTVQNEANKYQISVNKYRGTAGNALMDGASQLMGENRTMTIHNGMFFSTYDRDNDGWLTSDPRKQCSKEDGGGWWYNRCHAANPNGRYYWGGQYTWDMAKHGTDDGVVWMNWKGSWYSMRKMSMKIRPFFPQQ
# ARFGAP1 inhibitor: rat ARFGAP1 inhibition. inhibition, % at 16.5 µM. Arfgap1-stimulated ARF1 GTP hydrolysis, GDP FP detection. AID 651572. Q62848. 0.26% of 360,000 active;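 active = inhibition above a per-plate limit, mean inhibition of low control wells plus 3 SD, cut at about 25% in these data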
# Target sequence (Q62848 1-136 limits assumed): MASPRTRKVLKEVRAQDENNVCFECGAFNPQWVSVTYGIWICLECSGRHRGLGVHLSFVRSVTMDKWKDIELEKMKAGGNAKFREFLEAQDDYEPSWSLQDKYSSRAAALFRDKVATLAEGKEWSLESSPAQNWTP
#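 Material: truncated rat Arfgap1 GAP domain; Incubation: compound-enzyme preincubation 20 min, reaction 120 min, detection 60 min, 25 °C; Read-out: percent inhibition of Arfgap1-stimulated GTP hydrolysis; Technique: FP, GDP Alexa 633 tracer displaced from anti-GDP antibody, 620/688 nm; Controls: No-Arfgap1 wells (100%) versus DMSO full-reaction wells (0%); Replication: single well per compound.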
# ASAP1 inh: blocks human ASAP1-stimulated Arf1 GTP hydrolysis; 0.19% of 360,000 active; GDP FP detection; inhibition, % at 16.5 µM; AID 624377; in the data active = inhibition above about 25%
# DDE Tn7 FP inh: inhibitors of Tn7 peptide binding to human fibrin DD(E). P02675. FP displacement of FITC-Tn7 peptide from fibrin DD(E); 0% = median of compound wells per plate. inhibition, % at 8.3 µM. 0.13% of 370,000 active;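 active = inhibition above the mean of compounds falling within the control limits plus 3 SD of them, cut at about 14% in these data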
#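 Measure: % inhibition scaled between sample-field median and high-control FP; Test system: human fibrin DD(E); Quantity: 2 µM final DD(E) protein; Doses: one dose, 8.3 µM nominal; Schedule: compound with protein 10 min, then 3 h after probe, room temperature; Detection: fluorescence polarization; Medium: Tris buffer with calcium and detergent, pH 7.8.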
# DDE Tn6 FP ctr: counter-screen for inhibitors of Tn6 peptide binding to fibrin DD(E). shares compounds with Tn6 DDE FP. TRITC-Tn6 fluorescence polarization displacement; 0% = median of compound wells, not DMSO. inhibition, % at 8.3 µM. 2% of 680 active. AID 720621;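 active = inhibition above the mean of test compounds lying between the control limits plus 3 SD of those, cut at about 14% in these data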
# DDE Tn6 confirm: DD(E)-Tn6 binding inhibition, FP confirmation. FP displacement of TRITC-Tn6 peptide from DD(E); 0% = per-plate median of test wells. AID 720631. inhibition, % at 8.3 µM. 10% of 680 active. shares compounds with Tn6 DDE FP;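 active = inhibition above the mean of compounds lying within the control limits plus 3 SD, cut at about 16% in these data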
# Numbers stand for hits; n = inactive; x = no result given; ! = a repeat was not active.
SMILES,Tn6 DDE FP,ARFGAP1 inhibitor,ASAP1 inh,DDE Tn7 FP inh,DDE Tn6 FP ctr,DDE Tn6 confirm
CC(C)c1ccc[n+](-c2nc([O-])sc2C=O)c1,n,n,n,n,x,x
CC(C)c1ccc(Nc2c([N+](=O)[O-])c(=O)n(C)c3ccccc23)cc1,n,n,n,n,x,x
CC(C)CN1C(=O)C[C@@]2(C(=O)N(C)c3ccc(NS(=O)(=O)C4CC4)cc32)C1c1ccccc1 (stereo partly specified),n,x,x,n,x,x
C(=N/N1CCN(c2ccccc2)CC1)/c1ccco1,n,x,x,n,x,x
CC(=O)c1cccc(NC(=O)COC(=O)c2n[nH]c3ccccc23)c1,16,n,n,n,n,n
Cc1cc(C(=O)COc2ccc([N+](=O)[O-])cc2)c(C)n1C1CC1,n,n,n,n,x,x
O=S1(=O)CC2c3ccc(F)cc3CN2CN1CCc1ccccc1 (stereo unspecified),n,x,x,n,x,x
Cc1ccc(-c2csc3ncnc(N4CCN(c5ccccc5O)CC4)c23)cc1,16,n,n,n,n,n
CC(=O)Nc1sc2c(c1-c1nc3ccccc3s1)CCOC2,16,x,x,n,n,n
CC1CCCC(C)N1C(=O)COC(=O)Cc1c[nH]c2ccccc12 (stereo unspecified),n,n,n,n,x,x
O=c1[nH]nc(Cc2ccc(Cl)cc2)c2ccccc12,15.4,n,n,n,n,n
O=C(Cn1nc(-c2ccccc2)c2ccccc21)Oc1ccccc1,n,x,x,n,x,x
CCCCC(CC)C(=O)N1CCN(C(=O)c2ccco2)CC1 (stereo unspecified),16.6,n,n,n,n,n
CC(C)N1CCN(Cc2ccc(-c3ccccc3)cc2)CC1CCO (stereo unspecified),n,n,n,n,x,x
O=C1CCC/C1=C/Nc1ccc2c(c1)OCO2,21,n,n,n,n,n
O=C(Cn1nnc(-c2ccccc2F)n1)Nc1ccc(F)cc1F,16,x,x,n,n,n
O=C(O)c1ccc(NC(=O)c2ccc3c(c2)C(=O)N(c2ccccc2)C3=O)cc1,n,n,n,n,x,x
COC(=O)c1ccc2c(c1)C(C)(C)C(/C=C/c1ccccc1O)=[N+]2C,58.1,n,n,n,n,n
CC1CCCCN1c1ncnc2ccccc12 (stereo unspecified),n,n,n,n,x,x
C/C(=C\C(=O)c1ccccc1)Nc1ccc(O)cc1,17,n,n,n,n,n
Cc1nn(-c2ccccc2)c2sc(C(=O)NCc3ccc(F)cc3)cc12,32,x,x,n,n,n
CCOC(=O)c1c(C)[nH]c(O)c1C=Nc1ccc(Cl)cc1,31.8,n,n,n,n,n
CC1CCC(NC(=O)C2CCC(CNc3c(N4CCCCC4)c(=O)c3=O)CC2)CC1 (stereo unspecified),17,n,n,n,n,n
Cc1ccc(/C=N/N2CCN(Cc3ccccc3)CC2)o1,n,n,n,n,x,x
Cc1cccc(NC(=O)NCc2ccc3c(c2)cc(C)n3C)c1,46,n,n,n,n,n
SMILES,Tn6 DDE FP,ARFGAP1 inhibitor,ASAP1 inh,DDE Tn7 FP inh,DDE Tn6 FP ctr,DDE Tn6 confirm
CCCCNC(=O)C1(C(=O)c2ccc(OC)cc2)CC(c2ccccc2C(F)(F)F)=NO1 (stereo unspecified),n,x,x,n,x,x
O=C(CSc1nc2ccccc2[nH]1)Nc1nc(-c2ccc(Br)cc2)cs1,41,n,n,n,n,n
Cc1ccccc1NC(=O)c1ccccc1NC(=O)c1ccco1,16.5,n,n,n,n,n
CC(C)(C)NC(=O)C1CCC(CNc2c(N3CCCCC3)c(=O)c2=O)CC1 (stereo unspecified),n,n,n,n,x,x
CC(=O)OC12CCCN(C1)/C(=C/c1cccnc1)C2 (stereo unspecified),n,x,x,n,x,x
O=C(Cc1ccccc1)NN=Cc1ccccc1,n,n,n,n,x,x
CC1=CC2(C(Cc3ccccc3)N(CC3CC3)C(=NC(=O)c3ccccc3)N2C(=O)OCc2ccccc2)n2c(=O)n(-c3ccccc3)c(=O)n2C1 (stereo unspecified),n,x,x,n,x,x
COc1ccc(C)cc1S(=O)(=O)N1CCN(c2ccccc2)CC1,16.4,n,n,n,n,n
COc1ccc(-c2cc(C(=O)Nc3ccccc3)on2)cc1,22.4,n,n,n,n,n
Cc1ccc(C(=O)N2CCCC(C(F)(F)F)C2)cc1S(=O)(=O)N1CCCCC1 (stereo unspecified),16.3,n,n,n,n,n
OCCN1CCN(CCOc2cccc(Cl)c2)CC1,17,n,n,n,n,n
CC(C)CNc1cccc2c1S(=O)(=O)N(Cc1cn(Cc3ccc(F)cc3)nn1)Cc1ccccc1O2,n,x,x,n,x,x
O=C(NC(=S)NC1CCSC1=O)c1ccccc1 (stereo unspecified),n,n,n,n,x,x
COC(=O)[C@H]1C[C@@]2(c3ccccc3)c3ccccc3N[C@H]2N1,n,x,x,n,x,x
C[C@H](O)[C@@H]1CN2CCc3c([nH]c4c(-c5ccc6c(c5)OCO6)cccc34)[C@@H]2C[C@@H]1N(C)C(=O)Nc1ccccc1,n,x,x,n,x,x
COC(=O)[C@]12C[C@H](CC(=O)NCCc3ccccc3OC)C(=O)N(CCc3ccc(OC)c(OC)c3)C1=C[C@H](C1CCCC1)O[C@@H]2C,n,x,x,n,x,x
CCC(c1nnnn1-c1ccc2c(c1)OCCO2)N1CCN(c2ncccc2C(F)(F)F)CC1 (stereo unspecified),15!,n,n,n,n,n
COc1cc(CCC(=O)OCC(=O)Nc2c(C)cccc2C(C)C)cc(OC)c1OC,16,n,n,n,n,n
CN(C)c1cccc(-c2csc(N3CCC(C(N)=O)CC3)n2)c1,n,n,n,n,x,x
CC(=O)c1ccc(N2CCN(CN3C(=O)CC4(CCCC4)C3=O)CC2)c(F)c1,70,n,n,n,n,n
CCC(=O)Nc1ccc(NC(=O)c2oc3ccccc3c2C)cc1,n,n,n,n,x,x
O=C(NCCS(=O)(=O)N1CCN(c2ccccc2F)CC1)c1cccs1,17,n,n,n,n,n
Cc1cc(NC(=O)COC(=O)c2ccc([N+](=O)[O-])cc2Cl)no1,98,n,n,n,n,n
Cc1nc2sc(C(=O)NCc3ccc4c(c3)OCO4)c(N)c2c(C)c1Cl,n,x,x,n,x,x
Fc1ccccc1-c1n[nH]c(=S)n1N=Cc1ccc(OCc2ccccc2)cc1,n,x,x,n,x,x
CCOCCCn1c(=S)[nH]c2cc(C(=O)NCC(OC)OC)ccc2c1=O,16,n,n,n,n,n
COC(=O)C1CN(C2CCCC2)CCS(=O)(=O)N1Cc1cn(Cc2ccc(C)cc2)nn1 (stereo unspecified),n,x,x,n,x,x
CCN1CCN(C(=O)Cn2ncc3c([nH]c4ccccc43)c2=O)CC1,n,n,n,n,x,x
C[n+]1cc2c3c(ccc2c2ccc4cc5c(cc4c21)OCO5)OCO3,27,n,n,n,n,20
